Experimental data published in ChEMBL document CHEMBL4842338, “System-oriented optimization of multi-target 2,6-diaminopurine derivatives: Easily accessible broad-spectrum antivirals active against flaviviruses, influenza virus and SARS-CoV-2” (Eur J Med Chem, 2021).
Active and inactive are the calls of the source. The calls are words filed in the database; no cut-off is given here.

Columns and labels:
[1] = tested on: Zika virus; assay: Antiviral activity against Zika virus H/PF/2013 infected in pre-seeded Huh-7 cells assessed as inhibition of viral replication incubated for 72 hrs by immunodetection based plaque reduction assay; assay type: functional, organism-based; settings: H/PF/2013, Huh-7, 72 h
[2] = biological target: Fyn (Tyrosine-protein kinase Fyn) (Homo sapiens, UniProt P06241); assay: Inhibition of human recombinant N terminal His6 tagged full length Fyn assessed as residual activity at 5 uM using […] as a substrate in the presence of NP-40 incubated for 10 mins by scintillation counting analysis relative to control; settings: probe […], read-out: Activity
Chain of Fyn (Tyrosine-protein kinase Fyn) (P06241 whole entry): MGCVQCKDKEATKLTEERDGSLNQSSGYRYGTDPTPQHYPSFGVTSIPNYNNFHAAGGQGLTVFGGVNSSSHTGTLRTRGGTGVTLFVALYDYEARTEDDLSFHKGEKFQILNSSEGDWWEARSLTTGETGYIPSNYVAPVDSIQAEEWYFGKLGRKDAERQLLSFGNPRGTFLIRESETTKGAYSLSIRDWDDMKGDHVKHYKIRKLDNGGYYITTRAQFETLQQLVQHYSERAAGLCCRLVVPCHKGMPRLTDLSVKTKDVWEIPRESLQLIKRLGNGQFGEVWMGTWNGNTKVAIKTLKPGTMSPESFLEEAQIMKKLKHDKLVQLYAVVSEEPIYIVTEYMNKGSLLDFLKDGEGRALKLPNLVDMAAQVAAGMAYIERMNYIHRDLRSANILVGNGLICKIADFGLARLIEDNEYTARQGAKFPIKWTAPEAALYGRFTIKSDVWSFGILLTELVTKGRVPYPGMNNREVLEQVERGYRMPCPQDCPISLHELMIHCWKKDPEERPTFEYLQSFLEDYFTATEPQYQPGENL
In short: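 Compounds at fixed 5 μM; 10–50 ng kinase, substrate and NP-40/BSA per supplementary table, 10 μL at 30 °C for 10 min in low-binding tubes. Reactions spotted on filter, dried, scintillation counted. Mean ± SD of two independent experiments.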

[3] = Cytotoxicity against African green monkey Vero E6 cells infected with SARS-COV-2 by celltiter-glo luminescent cell viability assay; assay type: cell-based, Vero C1008; settings: chlorocebus sabaeus, Vero E6 cells infected with SARS-COV-2
In short: (§1)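 Compound-exposed cells assessed by CellTiter-Glo luminescence versus DMSO control; CC50 from dose-response.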

[4] = tested on: Influenza A virus; assay: (§2) Antiviral activity against Influenza A Puerto Rico/8/34/H1N1 infected in human A549 cells assessed as inhibition of hemagglutinin expression at 20 uM treated post viral infection for 24 hrs followed by infection of fresh cell monolayer of A549 cells with supernatant for 24 hrs by In-cell western assay; assay type: functional; settings: A/Puerto Rico/8/1934(H1N1)
In short: (§3)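 A549 cells infected with PR8 H1N1 and given 20 μM compound: 2 h before infection (PRE), 1 h during adsorption (DUR), or 24 h after adsorption (POST); supernatants used to infect fresh monolayers for 24 h; anti-HA in-cell western; RFU as % of untreated infected; 3 replicates from two experiments.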

[5] = tested on: Influenza A virus; assay: as §2, with “for 1 hr during” for “post”, “absorption” for “infection for 24 hrs”; assay type: functional; settings: A/Puerto Rico/8/1934(H1N1); in short: as §3
[6] = tested on: Huh-7; assay: Effect on formation of DENV replication complex in human Huh-7 cells assessed as reduction NS3:NS5 colocalization into nucleus at 50 uM measured after 16 to 24 hrs by DAPI staining based confocal microscopy analysis; assay type: functional, cell-based; settings: time 16-24 hrs
In short: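 DENV-2-infected Huh-7 cells (MOI 0.05) treated at 50 μM, fixed at 8–24 h, stained for NS3/NS5; confocal colocalization by Manders coefficients with Costes P ≥95% as signal; versus untreated control; repeated at least twice.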

[7] = Selectivity index, ratio of CC50 for human Huh-7 cells to IC50 for Dengue virus serotype 2 New Guinea C infected in pre-seeded Huh-7 cells assessed as inhibition of viral replication incubated for 72 hrs by immunodetection based secondary yield reduction assay; assay type: toxicity, cell-based; settings: read-out: Selectivity Index
[8] = tested on: Influenza A virus; assay: Antiviral activity against Influenza A Puerto Rico/8/34/H1N1 infected in human A549 cells assessed as inhibition of hemagglutinin expression at 20 uM treated 2 to 6 hrs post infection for 24 hrs followed by infection in fresh monolayer of MDCK cells with supernatant for 24 hrs by time-of-addition assay; assay type: functional, organism-based; settings: A/Puerto Rico/8/1934(H1N1), time 2-6 hrs
[9] = Inhibition of full length ZIKV NS5-MTase domain using 7MeGpppAC4 as a substrate incubated for 30 mins by filter binding assay; set-up: species or system Zika virus
[10] = tested on: Caco-2; assay: Cytotoxicity against human Caco2 cells infected with SARS-COV-2 assessed as reduction in cell viability by celltiter-glo luminescent cell viability assay; assay type: cell-based; in short: as §1
[11] = Selectivity index, ratio of CC50 for African green monkey Vero E6 cells infected with SARS-COV-2 to IC50 for SARS-COV 2 infected in monkey Vero E6 cells; assay type: toxicity, cell-based, Vero C1008; settings: read-out: Selectivity Index
[12] = tested on: SARS-CoV-2; assay: Antiviral activity against SARS-COV 2 infected in quadruplicate Vero E6 cells with DYRA supernatant assessed as reduction in viral replication at 20 uM; assay type: functional; settings: Severe acute respiratory syndrome coronavirus 2, Vero C1008
[13] = tested on: Huh-7; assay: Effect on formation of DENV replication complex in human Huh-7 cells assessed as reduction in expression of NS5 at 50 uM measured after 8 to 24 hrs by DAPI staining based confocal microscopy analysis; assay type: functional, cell-based; settings: time 8-24 hrs
In short: (§4)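 Huh-7 cells (1 × 10⁴) on coverslips infected with DENV-2 (MOI 0.05), treated (100 or 50 μM as listed), fixed in 4% paraformaldehyde at 8, 12, 16, 24 h; anti-NS3/anti-NS5 with Alexa 488/568 secondaries, DAPI; confocal, 5 random fields at 40×; % positive cells; 2-way ANOVA with Dunnett.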

[14] = tested on: Influenza A virus; assay: Antiviral activity against Influenza A Puerto Rico/8/34/H1N1 infected in human A549 cells assessed as reduction in viral protein expression at 20 uM treated for 24 hrs pdp viral adsorption followed by staining with anti-Flu antibody observed at 24 hrs post infection by In-cell western assay; assay type: functional, organism-based; settings: A/Puerto Rico/8/1934(H1N1)
[15] = tested on: Huh-7; assay: Effect on formation of DENV replication complex in human Huh-7 cells assessed as reduction in expression of NS3 at 50 uM measured after 8 to 24 hrs by DAPI staining based confocal microscopy analysis; assay type: functional, cell-based; settings: time 8-24 hrs; in short: as §4
[16] = Inhibition of full length Dengue virus 2 NS5 RNA dependent RNA polymerase incubated for 10 mins by picogreen staining based fluorescent analysis (Rvb= 0.32+/-0.05 uM); set-up: species or system dengue virus type 2
[17] = tested on: dengue virus type 2; assay: Antiviral activity against Dengue virus serotype 2 New Guinea C infected in pre-seeded Huh-7 cells assessed as inhibition of viral replication incubated for 72 hrs by immunodetection based direct yield reduction assay; assay type: functional, organism-based; settings: huh-7
[18] = tested on: Influenza A virus; assay: Antiviral activity against Influenza A virus (A/parrot/Ulster/73(H7N1)) infected in human A549 cells assessed as reduction in viral protein expression at 20 uM treated for 24 hrs, pdp viral adsorption followed by staining with anti-Flu antibody observed at 24 hrs post infection by In-cell western assay; assay type: functional, organism-based
[19] = tested on: SARS-CoV-2; assay: Antiviral activity against SARS-COV 2 infected in monkey Vero E6 cells assessed as inhibition of viral replication at MOI of 0.01 and incubated after 2 hrs post infection for 48 hrs by direct yield reduction assay; assay type: functional, organism-based; settings: Severe acute respiratory syndrome coronavirus 2, Vero C1008
[20] = Selectivity index, ratio of CC50 for human Huh-7 cells to IC50 for Zika virus H/PF/2013 infected in pre-seeded Huh-7 cells assessed as inhibition of viral replication incubated for 72 hrs by immunodetection based direct yield reduction assay; assay type: toxicity, cell-based; settings: read-out: Selectivity Index
In short: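 Direct yield reduction in Huh7 cells (7000/well), infected with 50 TCID₅₀ of DENV or ZIKV, or 25 TCID₅₀ of WNV. Adsorption 1 h at 37 °C, then virus removed and serial compound dilutions added. Incubated 72 h (DENV, ZIKV) or 48 h (WNV). Viral antigen immunodetected on the monolayer. IC₅₀ by non-linear regression, mean of three experiments. SI = CC₅₀ (Huh7, CellTiter-Glo luminescence)/IC₅₀.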

[21] = tested on: A549; assay: Cytotoxicity against human A549 cells assessed as reduction in cell viability measured after 24 hrs by MTT assay; assay type: cell-based; settings: a549, 24 h
[22] = tested on: West Nile virus; assay: Antiviral activity against West Nile virus lineage 1 (Italy/2009) infected in pre-seeded Huh-7 cells assessed as inhibition of viral replication incubated for 48 hrs by immunodetection based direct yield reduction assay; assay type: functional, organism-based; settings: huh-7
[23] = Selectivity index, ratio of CC50 for human Huh-7 cells infected with SARS-COV-2 to IC50 for SARS-COV 2 infected in human Huh-7; assay type: toxicity; settings: read-out: Selectivity Index

In the case of `FC(F)(F)c1cccc(Nc2nc(NCCOc3ccccc3)nc3[nH]cnc23)c1`, the IC50 [1] is reported as 0.5 µM, the activity at 10 min, 5 µM [2] is reported as greater than 98% and the CC50 [3] is reported as 200 µM. The inhibition at 20 µM [4] was 50%, the inhibition at 20 µM [5] was 50% and the Activity [6] was “Active”. For the same compound, the selectivity ratio at 72 h [7] was 77, the Activity [8] was “inactive” and the IC50 [9] was “Not Active”. The CC50 [10] was 81.3 µM, the selectivity ratio [11] was 4 and the inhibition at 20 µM [12] was 91.9%. For the same compound, the Activity [13] was “Active”, the Activity [14] was “Active” and the Activity [15] was “Active”. For the same compound, the IC50 [16] was 43.7 µM, the IC50 [17] was “Not Active” and the Activity [18] was “Active”. It also gave an IC50 [19] of 53.4 µM, a selectivity ratio at 72 h [20] of 250 and a CC50 [21] of 106 µM. For the same compound, the IC50 [22] was “Not Active” and the selectivity ratio [23] was 74.
